Residue numbers refer to the chain shown, from its start.
Assays:
[1] = cited from earlier work
warfarin-resistant rats = details: cited from earlier work
[2] = test system: VKD carboxylation in UBIAD1-knockout FIXgla-PC/HEK293 cells; test: VKD carboxylation in UBIAD1-knockout FIXgla-PC/HEK293 reporter cells; type: cell-based, human; details: increasing concentrations, 24 hours
[3] = test system: VKD carboxylation of reporter-protein FIXgla-PC in FIXgla-PC/HEK293 cells; type: cell-based, human; details: 24 hours
How it was run: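 FIXgla-PC/HEK293 cells are HEK293 cells stably expressing protein C whose Gla domain is swapped for factor IX's. They were cultured 24 h with test compound, either fixed at 1 μM or at increasing concentrations, as carboxylation substrate. FIXgla-PC carboxylation efficiency was measured by ELISA directly on culture medium. Activity was expressed relative to vitamin K1 set at 100%. Background activity comes from residual K vitamins in fetal bovine serum.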

[4] = test system: VKD carboxylation of FIXgla-PC in FIXgla-PC/HEK293 cells; type: cell-based, human; details: 3 μM inhibitor, increasing concentrations of vitamin K1, 24 hours
VKOR Y139F = target: T1, VKOR Y139F (Homo sapiens, UniProt Q9BQB6, Y139F); test: Inhibition potency of VKAs on VKOR mutation expressed in DGKO reporter cells; type: cell-based; details: read-out: IC50 ± standard deviation, 5 μM KO, 24 hours
T1 sequence (Q9BQB6 1-163 Y139F): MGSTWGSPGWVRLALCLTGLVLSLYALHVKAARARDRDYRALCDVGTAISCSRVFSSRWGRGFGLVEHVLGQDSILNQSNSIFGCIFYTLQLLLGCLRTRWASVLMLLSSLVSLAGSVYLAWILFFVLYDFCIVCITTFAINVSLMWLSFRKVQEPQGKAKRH

vitamin K reductase = test: HPLC-based vitamin K reductase activity; type: cell-based, human; details: DGKO cells, 10 μM vitamin K1, 10 μM compound, 6 hours
How it was run: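 Reporter cells lacking endogenous VKOR and VKORL (TALEN double knockout) were cultured 6 h with 10 μM vitamin K1, with or without 10 μM test compound; DMSO was the control. Cellular K vitamins were extracted for reversed-phase HPLC. Unstable KH2 was not measured; reduction was coupled to epoxidation, and activity was read as KO produced.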

VKOR F55A = target: T2, VKOR F55A (Homo sapiens, UniProt Q9BQB6, F55A); test: Inhibition potency of VKAs on VKOR mutation expressed in DGKO reporter cells; type: cell-based
T2 sequence (Q9BQB6 1-163 F55A): T1 sequence (Q9BQB6 1-163 Y139F) with F55A, F139Y

HEK293 reporter cells = test: Cell viability assay in reporter cells; type: cell-based, human; details: corresponding concentrations of the carboxylation assay
VKOR L128R = target: T3, VKOR L128R (Homo sapiens, UniProt Q9BQB6, L128R); test: Inhibition potency of VKAs on VKOR mutation expressed in DGKO reporter cells; type: cell-based; details: read-out: IC50 ± standard deviation, 5 μM KO, 24 hours
T3 sequence (Q9BQB6 1-163 L128R): T1 sequence (Q9BQB6 1-163 Y139F) with L128R, F139Y

wild-type VKOR = test: Inhibition potency of VKAs on VKOR transiently expressed in DGKO reporter cells; type: cell-based, human
GGCX = test: In vitro vitamin K epoxidation activity assay with GGCX enriched microsomes; type: biochemical; details: FLEEL, FIX-propeptide, KH2, 100 μM compound
VKOR A26P = target: T4, VKOR A26P (Homo sapiens, UniProt Q9BQB6, A26P); test: Inhibition potency of VKAs on VKOR mutation expressed in DGKO reporter cells; type: cell-based
T4 sequence (Q9BQB6 1-163 A26P): T1 sequence (Q9BQB6 1-163 Y139F) with A26P, F139Y

[5] = test system: KO reductase (reduction of KO to vitamin K1); test: HPLC-based KO reductase activity in GGCX-knockout HEK293 cells; type: cell-based, human; details: GGCX-knockout HEK293, 10 μM KO, 10 μM compound, 6 hours
How it was run: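 GGCX-knockout FIXgla-PC/HEK293 cells (CRISPR-Cas9) were incubated 6 h in medium with 10 μM KO, with or without 10 μM test compound; DMSO-treated cells served as control. K vitamins were extracted from the cells and analysed by reversed-phase HPLC. KO reductase activity was scored as vitamin K1 formed, with vitamin E acetate as standard.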

VKOR W59R = target: T5, VKOR W59R (Homo sapiens, UniProt Q9BQB6, W59R); test: Inhibition potency of VKAs on VKOR mutation expressed in DGKO reporter cells; type: cell-based; details: read-out: IC50 ± standard deviation, 5 μM KO, 24 hours
T5 sequence (Q9BQB6 1-163 W59R): T1 sequence (Q9BQB6 1-163 Y139F) with W59R, F139Y

[6] = test system: VKD carboxylation of FIXgla-PC in FIXgla-PC/HEK293 cells (KO as substrate); test: Inhibition of VKD carboxylation in FIXgla-PC/HEK293 cells with 5 μM KO; type: cell-based, human
[7] = test system: vitamin K reductase (DGKO reporter cells); type: cell-based, human; details: increasing concentrations
[8] = test system: UBIAD1-dependent VKD carboxylation; type: cell-based, human; details: UBIAD1 transiently expressed in UBIAD1-knockout cells, increasing concentrations
How it was run: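 FIXgla-PC/HEK293 reporter cells with UBIAD1 knocked out by CRISPR-Cas9 were transiently transfected with UBIAD1 cDNA. Transfected cells were cultured with increasing concentrations of vitamin K analogue. FIXgla-PC carboxylation efficiency in the medium was then measured by ELISA, normalised to vitamin K1 as 100%.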

[9] = test system: UBIAD1 (MK-4 production in HEK293 cells); test: Conversion of vitamin K derivatives to MK-4 in FIXgla-PC/HEK293 cells; type: cell-based, human; details: 10 μM VK-K-COT plus 5 μM warfarin, 6 hours, HPLC
[10] = test system: naturally occurring VKOR mutations; details: cell-based functional study; cited from earlier work
[11] = 1 μM vitamin K derivative as substrate, FIXgla-PC/HEK293

Structure (SMILES): C/C(=C\CC1=C(Cl)C(=O)c2ccccc2C1=O)CCCC(C)CCCC(C)CCCC(C)C (stereo not shown) [Chloro-K]
- antagonism of vitamin K [1]: potent antagonist of vitamin K
- anticoagulant effect in warfarin-resistant rats (warfarin-resistant rats): effective anticoagulant

Structure (SMILES): CC(C)=CCC/C(C)=C/CC/C(C)=C/CC/C(C)=C/CC1=C(C)C(=O)c2ccccc2C1=O [MK-4, menaquinone-4]
- support of VKD carboxylation as substrate in UBIAD1-knockout cells [2]: can efficiently support VKD carboxylation

Structure (SMILES): CC1=C(Cc2ccccc2)C(=O)c2ccccc2C1=O [VK-M-Ben]
- carboxylation activity (vitamin K1 normalized to 100%) [3, 11]: 3%
- carboxylation activity as substrate, in words [3, 11]: abolished carboxylation activity

Structure (SMILES): CC1=C(CC2=CC=CC=CC=C2)C(=O)c2ccccc2C1=O [VK-M-COT]
- reversal of inhibition of VKD carboxylation by vitamin K1 [4]: can be reversed equally with higher concentrations of vitamin K1
- IC50 (VKOR Y139F): 658 ± 54 nM
- reduction of vitamin K (production of KO, HPLC) (vitamin K reductase): significantly decreased
- IC50 (VKOR F55A; read-out: IC50 ± standard deviation, VKOR F55A in DGKO cells, 5 μM KO, 24 hours): 249 ± 66 nM
- cytotoxicity (cell viability) (HEK293 reporter cells): not due to the cytotoxicity
- IC50 (VKOR L128R): 575 ± 132 nM
- IC50 variation between warfarin-resistant VKOR mutations and wild-type VKOR (wild-type VKOR; A26P, F55A, W59R, L128R, Y139F vs wild type): less than 3 fold
- GGCX vitamin K epoxidation activity (GGCX): inhibits GGCX activity for vitamin K epoxidation
- IC50 (VKOR A26P; read-out: IC50 ± standard deviation, VKOR A26P in DGKO cells, 5 μM KO, 24 hours): 487 ± 75 nM
- reduction of KO to vitamin K1 (HPLC) [5]: significantly decreased
- carboxylation activity as substrate, in words [3, 11]: activity lower than the background activity (DMSO)
- dose-response of VKD carboxylation on concentration titration ([3]; increasing concentrations of vitamin K derivative): inhibitory dose-response curve
- IC50 (VKOR W59R): 615 ± 101 nM
- inhibition of reporter-protein carboxylation, KO as substrate ([6]; FIXgla-PC/HEK293, 5 μM KO, increasing concentrations): inhibited reporter-protein carboxylation
- inhibition potency lower than warfarin (fold) ([6]; IC50 ratio to warfarin, FIXgla-PC/HEK293, 5 μM KO): ~ 20 fold
- inhibition of reporter-protein carboxylation, vitamin K1 as substrate [7]: inhibited reporter-protein carboxylation

Structure (SMILES): CC1=CC(=O)c2ccccc2C1=O [menadione]
- VKD carboxylation activity after re-introduction of UBIAD1 [8]: regained VKD carboxylation activity
- support of VKD carboxylation as substrate in UBIAD1-knockout cells [2]: unable to support reporter-protein carboxylation

Structure (SMILES): CC1=C(C/C=C(\C)CCC[C@H](C)CCC[C@H](C)CCCC(C)C)C(=O)c2ccccc2C1=O [vitamin K1, phylloquinone]
- support of VKD carboxylation as substrate in UBIAD1-knockout cells [2]: can efficiently support VKD carboxylation

Structure (SMILES): CC(=O)CC(c1ccccc1)c1c(O)c2ccccc2oc1=O (stereo not shown) [warfarin, reference compound]
- reversal of inhibition of VKD carboxylation by vitamin K1 [4]: can be reversed equally with higher concentrations of vitamin K1
- MK-4 epoxide in cells on VKOR inactivation [9]: MK-4 epoxide accumulated
- increase of IC50 compared to wild-type VKOR (VKOR F55A; F55A vs wild type): 417 fold
- effect of warfarin-resistant VKOR mutations on inhibition potency (wild-type VKOR; all warfarin-resistant VKOR mutations tested vs wild type): up to 400 fold
- increase of IC50 compared to wild-type VKOR (VKOR A26P; A26P vs wild type): 60 fold
- variation of warfarin resistance among naturally occurring VKOR mutations [10]: over 100 fold
- IC50 ([6]; Homo sapiens, HEK293, 24 h, read-out: IC50 for VKD carboxylation): 12.5 nM

Source: publication PMC7925372 (Journal of thrombosis and haemostasis : JTH, 2021)
